Experimental data taken from ChEMBL document CHEMBL3779801, “Discovery of the Selective CYP17A1 Lyase Inhibitor BMS-351 for the Treatment of Prostate Cancer” (ACS Med Chem Lett, 2016).
pIC50: −log10 of the molar value.

Experiments:
[1] = molecular target: T1, Cytochrome P450 11B1, mitochondrial (Homo sapiens, UniProt P15538); test: Inhibition of CYP11B1 in human H295R cells using deoxycorticosterone as substrate incubated for 48 hrs by LC-MS method; type: ADME, cell-based
T1 sequence (P15538 whole entry): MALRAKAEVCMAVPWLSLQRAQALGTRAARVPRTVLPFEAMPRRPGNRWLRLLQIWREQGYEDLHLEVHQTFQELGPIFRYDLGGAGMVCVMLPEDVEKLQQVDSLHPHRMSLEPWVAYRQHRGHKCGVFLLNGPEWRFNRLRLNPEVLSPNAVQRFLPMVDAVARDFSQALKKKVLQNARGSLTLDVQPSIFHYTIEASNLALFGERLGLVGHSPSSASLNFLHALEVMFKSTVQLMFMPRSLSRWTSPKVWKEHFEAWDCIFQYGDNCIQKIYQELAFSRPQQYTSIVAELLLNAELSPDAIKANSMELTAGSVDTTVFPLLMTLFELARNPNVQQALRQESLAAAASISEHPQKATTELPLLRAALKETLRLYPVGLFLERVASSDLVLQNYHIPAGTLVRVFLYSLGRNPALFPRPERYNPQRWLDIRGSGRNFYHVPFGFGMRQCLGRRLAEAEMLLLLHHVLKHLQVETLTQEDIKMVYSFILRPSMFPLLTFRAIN

[2] = Volume of distribution at steady state in cynomolgus monkey plasma at 2 mg/kg, iv by LC-MS/MS analysis; type: ADME, organism-based, Macaca fascicularis; conditions: read-out: Vdss
Summary of the method: (§1)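 Cynomolgus monkeys were dosed intravenously. Plasma parameters are given as mean ± standard deviation.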

[3] = Tmax in one day castrated cynomolgus monkey at 1.5 mg/kg, po bid measured after second dose administered at 8 hrs; type: ADME, organism-based, Macaca fascicularis; conditions: male, in vivo
Summary of the method: (§2)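 Castrated cynomolgus monkeys were studied over one day with oral BID dosing at time 0 and 8 h. Plasma levels were sampled at set time points over 1–24 h and reported as average ± standard deviation in nM, n = 4.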

[4] = Metabolic stability in human liver microsomes assessed as parent compound remaining at 0.5 uM incubated for 10 mins; type: ADME; conditions: read-out: Stability
Summary of the method: (§3)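 Compound at 0.5 μM was incubated with human, mouse or cynomolgus liver microsomes for 10 min.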

[5] = molecular target: T2, Cytochrome P450 1A2 (Homo sapiens, UniProt P05177); test: Inhibition of CYP1A2 (unknown origin); type: ADME
T2 sequence (P05177 whole entry): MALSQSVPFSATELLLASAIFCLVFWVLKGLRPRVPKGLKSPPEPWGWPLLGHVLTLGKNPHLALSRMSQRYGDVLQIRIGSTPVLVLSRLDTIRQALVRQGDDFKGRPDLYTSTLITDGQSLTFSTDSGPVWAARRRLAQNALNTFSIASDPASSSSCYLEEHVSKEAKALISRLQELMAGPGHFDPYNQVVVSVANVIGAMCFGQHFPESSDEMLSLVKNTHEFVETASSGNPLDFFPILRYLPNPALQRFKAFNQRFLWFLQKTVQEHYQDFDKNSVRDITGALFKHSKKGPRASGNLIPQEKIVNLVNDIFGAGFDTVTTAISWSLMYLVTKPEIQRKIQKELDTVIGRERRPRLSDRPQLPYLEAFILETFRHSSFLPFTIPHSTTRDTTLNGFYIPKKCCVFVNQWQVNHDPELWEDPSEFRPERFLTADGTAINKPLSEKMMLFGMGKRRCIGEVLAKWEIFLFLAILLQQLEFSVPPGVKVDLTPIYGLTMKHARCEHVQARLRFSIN

[6] = system: Cynomolgus monkey; test: Effect on progesterone level in one day castrated cynomolgus monkey assessed as baseline level at 1.5 mg/kg, po bid for 24 hrs by radiometric immunoassay; type: ADME, organism-based, Macaca fascicularis; conditions: in vivo
[7] = Metabolic stability in cynomolgus monkey liver microsomes assessed as parent compound remaining at 0.5 uM incubated for 10 mins; type: ADME, Macaca fascicularis; conditions: read-out: Stability; summary of the method: as §3
[8] = molecular target: T3, Steroid 21-hydroxylase (Homo sapiens, UniProt P08686); test: Inhibition of CYP21A2 in human H295R cells using hydroxy progesterone as substrate incubated for 120 mins by LC-MS method; type: ADME, cell-based
T3 sequence (P08686 whole entry): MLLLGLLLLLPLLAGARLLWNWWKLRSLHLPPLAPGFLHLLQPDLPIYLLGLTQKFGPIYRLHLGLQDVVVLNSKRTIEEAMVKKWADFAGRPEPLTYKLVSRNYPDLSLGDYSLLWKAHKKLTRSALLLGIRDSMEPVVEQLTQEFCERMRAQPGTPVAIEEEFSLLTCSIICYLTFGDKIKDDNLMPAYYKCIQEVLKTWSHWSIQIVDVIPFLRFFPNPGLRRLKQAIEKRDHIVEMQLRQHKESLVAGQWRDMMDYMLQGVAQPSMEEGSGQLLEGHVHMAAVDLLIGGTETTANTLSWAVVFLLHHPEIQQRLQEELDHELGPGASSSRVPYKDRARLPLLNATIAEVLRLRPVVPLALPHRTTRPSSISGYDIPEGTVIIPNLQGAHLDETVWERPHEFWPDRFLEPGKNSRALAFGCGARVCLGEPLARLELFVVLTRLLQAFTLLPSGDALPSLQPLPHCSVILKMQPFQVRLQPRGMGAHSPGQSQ

[9] = AUC in cynomolgus monkey plasma at 4 mg/kg, po after 0.25 to 45 hrs by LC-MS/MS analysis; type: ADME, organism-based, Macaca fascicularis; parameters: dose 4 mg/kg, time upper 45 hr, time lower 0.25 hr, route oral
Summary of the method: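 Cynomolgus monkeys were dosed orally from a solution formulation. Plasma parameters are given as mean ± standard deviation.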

[10] = Oral bioavailability in cynomolgus monkey plasma at 4 mg/kg after 0.25 to 45 hrs by LC-MS/MS analysis; type: ADME, organism-based, Macaca fascicularis
Summary of the method: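 Oral bioavailability in cynomolgus monkey came from oral dosing of a solution formulation combined with a separate 2 mg/kg iv dose. Values are mean ± standard deviation.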

[11] = Clearance in cynomolgus monkey plasma at 2 mg/kg, iv by LC-MS/MS analysis; type: ADME, organism-based, Macaca fascicularis; summary of the method: as §1
[12] = Metabolic stability in mouse liver microsomes assessed as parent compound remaining at 0.5 uM incubated for 10 mins; type: ADME; conditions: read-out: Stability; summary of the method: as §3
[13] = Intrinsic permeability from apical to basolateral side in human Caco2 cells; type: ADME, cell-based; conditions: Caco-2
[14] = Tmax in one day castrated cynomolgus monkey at 1.5 mg/kg, po bid; type: ADME, organism-based, Macaca fascicularis; conditions: male, in vivo; summary of the method: as §2

Structure (SMILES): Cc1ccncc1-c1cccc2c1ncn2CC(F)(F)F
- pIC50 [1]: < 5.12
- Vd [2]: 4.4 L/kg
- Tmax [3]: 9.5 h
- remaining at 10 min, 0.5 µM [4]: 90%
- pIC50 [5]: 5.05
- Activity [6]: Non-toxic
- remaining at 10 min, 0.5 µM [7]: 83%
- pIC50 [8]: < 5.12
- AUC [9]: 12.3 µM·h
- bioavailability [10]: 97%
- clearance [11]: 1.14 L/h/kg
- remaining at 10 min, 0.5 µM [12]: 66%
- Papp A→B [13]: 400 nm/s
- Tmax [14]: 1 h
